The format of data set [1] is in vivo, human. As to conditions: 100 µg s.c. single dose. An outline of the steps: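 Adults aged 18–85 (BMI 17–40 kg/m2) were grouped by Cockcroft–Gault CrCl and given a single subcutaneous 100 µg dose of test compound. Fasting ran from ≥8 h before to 4 h after dosing, with no fluids 1 h before to 2 h after. Adverse events, vitals, ECG, telemetry and laboratory tests were monitored inpatient for 72 h, then outpatient at days 7±1 and 28±2. TEAEs were coded by MedDRA 21.0, counting each once at highest severity.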

Data set [2] in a line: Immunogenicity: antidrug antibodies. Type of data set: in vivo, human. The settings on record: 100 µg s.c. single dose; baseline, 7 and 28 days after treatment. An outline of the steps: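 Open-label single subcutaneous dose of test compound (100 µg, lower abdomen, fasted) in adults with normal or impaired renal function. Antidrug antibody titers were measured at baseline, 7 and 28 days post-dose, or at early discontinuation. Cross-reactivity to GLP-1 and glucagon was also recorded. Treatment-emergent incidence is treatment-induced plus treatment-boosted ADA. Analysed in all treated participants with ADA readings.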

For data set [3] the following is noted: cited from earlier work.
The conditions of data set [4]: 5–300 µg dose range; previously demonstrated, no reference given; cited from earlier work.
The conditions of data set [5]: severe renally impaired and ESRD subjects; cited from earlier work.
For data set [6] the following is noted: in vitro studies; cited from earlier work.

Entries after “also recorded” stand apart in the source; their conditions may differ. Where two headings read alike, the source gives them in different places.

Compound `CCCCCCCCCCCCCCCC(=O)N[C@@H](CCC(=O)NCCCC[C@H](NC(=O)[C@H](CC(=O)O)NC(=O)[C@H](CO)NC(=O)[C@@H](NC(=O)[C@H](Cc1ccccc1)NC(=O)[C@@H](NC(=O)CNC(=O)[C@H](CCC(N)=O)NC(=O)[C@H](CO)NC(=O)[C@@H](N)Cc1c[nH]cn1)[C@@H](C)O)[C@@H](C)O)C(=O)N[C@@H](CO)C(=O)N[C@@H](CCC(=O)O)C(=O)N[C@@H](Cc1ccc(O)cc1)C(=O)N[C@@H](CC(C)C)C(=O)N[C@@H](CC(=O)O)C(=O)N[C@@H](CO)C(=O)N[C@@H](CCC(=O)O)C(=O)N[C@@H](CCCNC(=N)N)C(=O)N[C@@H](C)C(=O)N[C@@H](CCCNC(=N)N)C(=O)N[C@@H](CC(=O)O)C(=O)N[C@@H](Cc1ccccc1)C(=O)N[C@H](C(=O)N[C@@H](C)C(=O)N[C@@H](Cc1c[nH]c2ccccc12)C(=O)N[C@@H](CC(C)C)C(=O)N[C@@H](CCC(=O)O)C(=O)N[C@@H](C)C(=O)NCC(=O)NCC(=O)O)C(C)C)C(=O)O` [cotadutide] registered an Incidence of headache in data set [1] (10 of 37 individuals) of 27.0%. The results for the Incidence of nausea in data set [1] (12 of 37 individuals) and in data set [1] (normal renal function group) were 32.4% and 38%, respectively. The Incidence of vomiting in data set [1] (13 of 37 individuals) stood at 35.1%; in data set [1] (normal renal function group) it was 38%. Also, in data set [1] (all groups), the “Severity of TEAEs” value is listed as “mostly mild to moderate in severity”. The “Incidence of TEAE” value worked out at 59.5% in data set [1] (all patients, 22 of 37); 72.7% in data set [1] (lower moderate renal impairment group, 8 of 11 patients); 42.9% in data set [1] (upper moderate renal impairment group, 3 of 7 patients). Further, the “Incidence of nausea, range” value in data set [1] (renal impairment groups) is 29–38%. Also, the “Incidence of vomiting, range” value in data set [1] (renal impairment groups) is 18–50%. Further, the “Deaths or other serious TEAEs” value in data set [1] (study period) is “no deaths or other serious TEAEs”. Also, the “Antidrug antibody (ADA) results” value in data set [2] is recorded as “No positive antidrug antibody results; also recorded: No confirmed positive ADA results”. Also, the “Urine albumin-to-creatinine ratio vs placebo” value in data set [3] (32-day treatment with cotadutide 50–300 µg, T2D and stage 3 CKD with micro- and macroalbuminuria) is “reduced urine albumin-to-creatinine ratio”. The “Participants with a serious TEAE deemed related to cotadutide” value in data set [3] (once-daily cotadutide titrated to 50–300 µg for 32 days, moderate renal impairment and T2D, 1 of 21 participants) was 4.8%. Besides, the “PK profile (dose and time dependence)” value in data set [4] was “linear and time-independent PK profile”.

With “exenatide: GLP-1 receptor agonist exenatide (exendin-4)”, the “Tolerability and PK in severe renal impairment and ESRD” value in data set [5] was “poor tolerability and significant changes in PK”. In data set [6], the “Primary cleavage sites (metabolized specifically in the kidney)” value is “after amino acids (AA)-21 and -22”.

Values taken from publication PMC10256642 (Clinical Pharmacokinetics, 2023).
